# NPY-Y2 PAM-ag: human NPY-Y2 potentiation or agonism, primary screen. AID 1359. activation, % at 3.6 µM. 220,000 tested, 0.45% active. cells expressing NPY-Y2, potentiator/agonist read-out; in the data active = activation above about 27%;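 also: cells stimulated with NPY near EC25 plus isoproterenol at EC100; 0% = vehicle plus submaximal agonist and 100% = vehicle plus saturating agonist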
# EP2 modulator: modulators of human EP2 prostaglandin E2 receptor. P43116. EP2-expressing cells, cAMP HTRF FRET, PGE2 co-stimulation. induction, % at 25 µM. 260,000 tested, 0.83% active. AID 940;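 active = compounds whose cAMP rise, as percent of the full-agonist control response, exceeds 60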;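 also: rat C6 glioma line stably carrying human EP2 under a CMV promoter; the protocol text gives 20 µM as final concentration; 100% = response of wells given 1 µM PGE2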
# NPY Y2 blocker: NPY-Y2 (human) receptor antagonism | P49146 | NPY-Y2 expressing cells, antagonist mode | inhibition, % at 2.7 µM | 140,000 tested, 0.99% active | AID 793; in the data active = inhibition above about 17%;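 also: 0% = vehicle with agonist challenge and 100% = reference antagonist with challenge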
# EP2 antag: EP2 receptor (human) inhibition. AID 1422. inhibition, % at 25 µM. P43116. 260,000 tested, 0.52% active. C6 glioma cells expressing human EP2, cAMP TR-FRET; cells stimulated with saturating PGE2;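 active = percent inhibition above 40 after rounding to a whole number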;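 also: rat C6 glioma host cells with rolipram phosphodiesterase inhibitor present; the protocol text gives 20 µM as final concentration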
# NPY1 pot ag: potentiators or agonists of human neuropeptide Y receptor Y1; P25929; NPY-Y1 expressing cells, potentiator/agonist activation; activation, % at 3.6 µM; 220,000 tested, 0.37% active; AID 1304; in the data active = activation above about 33%, passing the limit was not always enough;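 also: cells stimulated with NPY at EC10 then isoproterenol at EC100; 0% = low agonist plus stimulus and 100% = saturating agonist plus stimulus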
# Target sequence (P25929 whole entry, looked up): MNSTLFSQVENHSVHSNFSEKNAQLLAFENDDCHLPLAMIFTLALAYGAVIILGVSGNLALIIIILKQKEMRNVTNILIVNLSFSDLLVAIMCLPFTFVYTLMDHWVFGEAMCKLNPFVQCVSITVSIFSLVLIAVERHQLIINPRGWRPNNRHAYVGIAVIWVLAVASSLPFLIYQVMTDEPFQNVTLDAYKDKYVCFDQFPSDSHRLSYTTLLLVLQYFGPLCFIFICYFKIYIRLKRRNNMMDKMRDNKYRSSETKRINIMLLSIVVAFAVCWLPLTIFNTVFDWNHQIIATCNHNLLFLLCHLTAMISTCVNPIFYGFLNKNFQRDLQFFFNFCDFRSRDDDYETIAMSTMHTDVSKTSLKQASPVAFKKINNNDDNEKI
# NPY-Y1 antag: antagonists of human neuropeptide Y receptor Y1; P25929; 200,000 tested, 1% active; AID 1040; inhibition, % at 3.6 µM; HEK293-CNG Y1 cells, membrane potential fluorescence; NPY at EC95, then isoproterenol;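 active = inhibition above the campaign mean inhibition of all tested compounds plus 3 SD, cut at about 20% in these data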;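 also: 0% = DMSO wells given NPY plus isoproterenol and 100% = isoproterenol alone without NPY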
#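 Material: Y1- and CNG-channel-expressing HEK293 cells / Probe or stimulus: NPY 25 nM then isoproterenol 1 µM plus Ro 20-1724 25 µM / Doses: 3.6 µM single dose, DMSO 0.4% / Schedule: compound incubation 1 h at room temperature, readout 45 min post-stimulation / Signal: membrane potential fluorescence / Benchmarks: isoproterenol-only wells as full block versus NPY-plus-isoproterenol wells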
# An asterisk follows results filed as active; / = no result given; ! = not confirmed by another sample. In the library only some 2.8% were active in any assay of this set; here they are far more common.
SMILES,NPY-Y2 PAM-ag,EP2 modulator,NPY Y2 blocker,EP2 antag,NPY1 pot ag,NPY-Y1 antag
Cc1cc2n(n1)C(c1ccccc1)Nc1ccccc1-2 (centres undefined),5.1,64.5*!,3.0,7.7,14.7,3.3
CCOc1ccccc1-n1c(SCC(N)=O)nnc1-c1ccc(OC)c(OC)c1,/,-2.5,/,3.9,/,/
CC1CCN(C(=O)CSc2nc(COc3ccccc3)nc3ccccc23)CC1,/,80.5*,/,8.9,/,/
CC1CCCN(CC(=O)N2c3ccccc3Sc3ccccc32)C1 (centres undefined),-0.1,33.7,/,0.9,3.9,-0.3
COc1ccc(Cl)cc1NC(=O)Cn1nc(-c2ccccc2)ccc1=O,/,-78.1,/,7.2,/,/
O=C(CN1C(=O)c2ccccc2C1=O)[C@@H](O)CN1C(=O)c2ccccc2C1=O,/,17.9,/,46.1*,/,/
CC(C)[C@@H](Cn1nnc2ccccc21)NC(=O)Cn1ncc2ccccc2c1=O,/,-6.5,/,10.6,/,/
COc1cc(NS(=O)(=O)c2ccc(NC(=S)NC(=O)c3sc4cc(F)ccc4c3Cl)cc2)nc(OC)n1,2.6,-2.9,2.5,95.5*,-6.7,3.3
Cc1ccc(S(=O)(=O)N=Nc2c(O)[nH]c3cc(O)c(C(=O)O)cc23)cc1,/,16.3,/,40.9*,/,/
CC(=O)Nc1ccc(/C=C/c2ccc3cccc([N+](=O)[O-])c3n2)cc1,-5.2,-16.4,/,9.6,12.0,/
CCC(C)(C)n1nnnc1C(c1ccccc1Cl)N1CCN(C)CC1 (centres undefined),/,-14.4,/,14.3,/,/
COc1ccc(Br)cc1/C=C/C(=O)NCC1(c2ccccc2)CCOCC1,/,-92.3,/,10.2,/,/
O=S(=O)(/C=C/c1ccccc1)c1ccccc1,5.0,8.8,-0.9,12.1,-12.1,1.9
COC(=O)c1cc2ccccn2c2c(C(=O)OC)c(C(=O)OC)cc1-2,-10.3,-34.5,0.1,41.0*,7.0,-3.9
Cc1cccc(C)c1NC(=O)C1(N(Cc2ccco2)C(=O)c2ccccn2)CCCC1,-3.0,10.1,5.3,8.7,-18.3,9.9
COc1ccc(Cc2nnc(NC(=O)c3cc(Cl)ccc3OC)s2)cc1OC,/,-31.4,/,16.1,/,/
O=[N+]([O-])c1ccc(NN=C2c3ccccc3Cc3ccccc32)c([N+](=O)[O-])c1,/,24.1,/,44.2*,/,/
O=C1CCC(c2ccccc2)=NN1c1nc2ccccc2s1,/,-16.1,/,55.7*,/,/
C=CCN(CC(=O)Nc1c(C)cccc1CC)C(=O)SCCC,-13.6,47.6,10.4,5.5,-15.2,19.6
Cc1ccc(C(=O)NCCc2cccc(Cl)c2)cc1[N+](=O)[O-],2.6,-4.5,3.4,4.6,-10.9,3.5
Cc1oc2c(c1C(=O)c1ccccc1)C(=O)C(=O)c1ccccc1-2,21.6,-43.8,0.6,57.2*,14.4,1.1
CC(=O)Nc1ccc(S(=O)(=O)N2CCN(c3cc(C)nc4ccccc34)CC2)cc1,13.9,-20.2,-1.4,9.4,3.4,6.2
Cc1ccccc1C1(O)CCN(Cc2cn(CCC(N)=O)c3ccccc23)CC1,/,-34.0,/,3.6,/,/
COc1ccccc1CNC(=O)C1CCN(Cc2nc(-c3cccc(Cl)c3)oc2C)CC1,5.0,-23.3,2.5,7.8,-6.0,7.1
COC(=O)[C@H]1C[C@H]1[C@@H](NC(=O)c1cccnc1)c1ccccc1,/,/,/,24.9,/,/
SMILES,NPY-Y2 PAM-ag,EP2 modulator,NPY Y2 blocker,EP2 antag,NPY1 pot ag,NPY-Y1 antag
Cn1cccc1/C=C1\Cc2ccccc2C1=O,4.2,-46.4,/,5.8,-14.9,-2.2
O=c1c(-c2ccccc2)c(O)c2c(n1-c1ccccc1)CCCC2,4.2,11.7,3.4,12.5,-11.4,-0.2
Cn1c2ccccc2c2cc(C(=O)OCC(=O)N3CC(=O)Nc4ccccc43)sc21,-2.4,-34.9,1.2,53.0*,-4.8,3.6
CCCC(=O)Nc1ncnc2c1ncn2[C@@H]1O[C@@H]2COP(=O)(O)O[C@H]2[C@H]1OC(=O)CCC,-8.5,108.7*,1.2,1.8,-6.5,0.3
CC(=O)Nc1cccc(NC(=O)CSc2nc3c(C)cccc3cc2C)c1,/,-49.5,/,6.8,/,/
O=C(NCc1ccco1)c1ccc(-c2ccccc2Cl)o1,-13.1,-59.8,/,59.9*!,5.6,8.0
Brc1ccccc1-c1nnc(SCCN2CCOCC2)o1,/,-1.0,/,6.4,/,/
COc1ccc(CN2CCc3nc(N4CCCC4)[nH]c(=O)c3C2)c(O)c1,/,1.3,/,9.1,/,/
COc1ccc(/C=N/NC(=O)C(Cc2c[nH]c3ccccc23)NC(=O)OCC(C)C)cc1[N+](=O)[O-] (centres undefined),-26.5,41.9,33.4*,/,-66.0,35.2*
C=C(C)Cn1c(SCc2ccc(Cl)cc2)nc2c1c(=O)n(C)c(=O)n2C,/,80.1*,/,5.5,/,/
CC(c1ccccc1)N(NC(=O)C(O)(c1ccccc1)c1ccccc1)C(=O)c1ccccc1 (centres undefined),2.6,32.4,30.6*,8.8,3.3,22.3*
Cc1ccc2[nH]c3c(c2c1)CCC3=O,-4.4,-15.5,2.8,41.7*,8.0,2.2
Cc1ccc(C(=O)N/C(=C\c2ccc(Br)cc2)c2nc(=S)[nH][nH]2)cc1,21.1,-2.1,-4.6,4.3,47.4*,-14.1
COc1cc2c(cc1CN(Cc1ccncc1)C1CC(C)(C)NC(C)(C)C1)OCO2,/,1.5,/,7.3,/,/
CCNc1nc2c(c(=O)n(C)c(=O)n2C)n1Cc1ccccc1Cl,/,-47.9,/,9.5,/,/
O=S1(=O)N=C(Nc2ccc(O)cc2)c2ccccc21,-6.8,1.7,/,4.3,-8.9,2.8
O[C@@H](c1cc(-c2ccccc2)nc2c1ccc1ccccc12)[C@@H]1CCCCN1,/,-11.4,/,84.3*,/,/
CCOC(=O)Cn1c(=O)oc2cc(S(=O)(=O)NC(C)(C)CC)ccc21,4.7,-16.9,/,3.8,11.8,/
COCc1[nH]nc2c1C(c1ccsc1)C(C#N)=C(N)O2 (centres undefined),0.5,-4.3,2.2,7.2,-4.1,1.8
CCOc1ccc(NC(=O)CSc2nc(COc3ccccc3)nc3ccccc23)cc1,/,8.7,/,8.2,/,/
Cc1ccccc1OCC(=O)Nc1ccc2c(c1)Cc1ccccc1-2,-11.5,-2.5,18.9*,8.3,-28.9,31.8*
OC1(c2ccc(F)cc2)CN(c2ccccc2)C2=[N+]1CCS2 (centres undefined),92.5*,10.4,5.5,7.8,108.2*,4.7
COc1cccc(CN(Cc2ccco2)C(c2ccc(F)cc2)c2nnnn2C(C)(C)C)c1 (centres undefined),0.6,1.0,21.6*,13.9,7.1,31.1*
Cc1cccc2cc(C(c3nnnn3Cc3ccc(F)cc3)N3CCCCC3)c(=O)[nH]c12 (centres undefined),/,-14.1,/,7.4,/,/
CC1=C(C(=O)N2CCCCC2)C(c2cccs2)C2=C(CCCC2=O)N1 (centres undefined),12.7,/,22.0*,1.1,-10.5,3.7
